EBV gp42 inh – inhibitors of Epstein-Barr virus glycoprotein 42; Q1HVG2; Fluorescence polarization binding assay, mP read-out; inhibition, % (tested at 21.74 µM); actives 0.42% (n = 220,000); AID 1085; in the data active means inhibition above about 50%
Runt-CBFb FRET – inhibitors of human RUNX1 Runt domain binding to CBFb. Q01196+Q13951. actives 0.46% (n = 220,000). Cerulean-Runt/Venus-CBFb FRET ratio 530/480, 1 h. inhibition, % at 20 µM;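 active means inhibition over about 50% at 20 µM in the single-dose screen, limit read from the data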
Target sequence (Q01196 whole entry, looked up, the tested form may be a part): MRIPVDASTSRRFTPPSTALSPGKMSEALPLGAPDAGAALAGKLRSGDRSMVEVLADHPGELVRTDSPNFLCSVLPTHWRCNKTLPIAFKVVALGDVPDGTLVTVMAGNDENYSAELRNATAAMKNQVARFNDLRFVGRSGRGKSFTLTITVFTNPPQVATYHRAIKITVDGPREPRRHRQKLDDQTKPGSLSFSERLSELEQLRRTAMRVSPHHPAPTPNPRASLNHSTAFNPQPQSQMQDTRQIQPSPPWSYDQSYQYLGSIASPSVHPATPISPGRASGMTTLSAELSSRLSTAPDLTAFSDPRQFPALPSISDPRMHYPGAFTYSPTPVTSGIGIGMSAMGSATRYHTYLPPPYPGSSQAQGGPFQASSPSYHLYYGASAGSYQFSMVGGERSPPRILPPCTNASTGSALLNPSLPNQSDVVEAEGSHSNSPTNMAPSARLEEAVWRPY
Target sequence (Q13951 whole entry, looked up, the tested form may be a part): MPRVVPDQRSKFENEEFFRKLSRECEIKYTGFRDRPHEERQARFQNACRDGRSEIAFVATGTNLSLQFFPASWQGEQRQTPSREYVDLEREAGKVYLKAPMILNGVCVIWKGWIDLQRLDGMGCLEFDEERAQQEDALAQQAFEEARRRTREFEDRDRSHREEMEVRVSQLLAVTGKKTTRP
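Assay system: Cerulean-tagged RUNX1 Runt domain (FRET donor) fusion protein / Amount: 100 nM each of Venus-CBFb and Cerulean-Runt domain / Medium: Tris buffer pH 7.5 with salts and BSA / Also added: Venus-CBFb 100 nM / Schedule: 1 h complex formation plus 1 h compound treatment, room temperature / Signal: FRET fluorescence / Read-out: loss of energy transfer signal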
LANA-H2A inh – blocks KSHV LANA binding to histone H2A/H2B. Q9QR71. cell-free LANA-H2A/H2B peptide, fluorescence polarization. inhibition, % (no concentration beside the values). actives 0.6% (n = 320,000). AID 2629; in the data active means inhibition mostly above about 10%, no sharp cut-off; inactive means mostly below about 6.7%
RanGTP-Imp inh – disruptors of Ran-importin-beta complex formation – biochemical, FRET, CFP-Ran, YFP-importin-beta, homogeneous, primary screen; cell-free CFP-Ran/YFP-importin-beta FRET ratio; inhibition, % (test concentration not listed); actives 1.1% (n = 300,000); AID 2216;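 active means more than half of the replicate wells show a fall in the fluorescence ratio signal beyond about 16%, limit read from the data, passing the limit was not always enough; inconclusive means exactly half of the replicate wells pass the set limit; inactive means fewer than half of replicates pass the limit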
Runt-SMMHC FRET – Runt domain-CBFb-SMMHC interaction inhibition. Q01196+Q13951. Cerulean-Runt/Venus-CBFb-SMMHC FRET ratio 530/480, 1 h. inhibition, % at 20 µM. actives 0.74% (n = 220,000);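 active means mean inhibition across duplicate retests at 20 µM reaching about 50%, limit read from the data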;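 further: inhibitors lower the FRET ratio by blocking Runt binding to CBFb-SMMHC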
MEX-5 binding – C. elegans MEX-5 TCR-2 RNA binding activity; AID 1832; MEX-5/FITC-TCR2 RNA binding, fluorescence polarization; active compounds read low; Q9XUB2; activity score (negative = inhibition of binding), % at 10 µM; actives 0.38% (n = 300,000);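 active means inhibition past about -25% in most replicates, and total fluorescence under double the plate's negative control median, limit read from the data; inconclusive means replicates evenly split on the limit, or fluorescence at least double controls; inactive means too little inhibition in most replicates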
Hits are given with their value; n = inactive; u = inconclusive; x = no result shown; + = active, no number; ! = not active in a repeat. In the library only some 2.4% were active in any assay of this set; here they are far more common.

SMILES | EBV gp42 inh | Runt-CBFb FRET | LANA-H2A inh | RanGTP-Imp inh | Runt-SMMHC FRET | MEX-5 binding
O=C(O)CCCC(=O)N1N=C(c2ccccc2)CC1c1ccc2c(c1)OCO2 (stereo not drawn) | x | x | n | n | x | n
Cc1cccc(S(=O)(=O)NCCc2ccccc2)c1 | n | n | n | x | n | n
CN(C)C(=S)SCCn1c(N)nc(N(C)C)nc1=O | n | n | n | n | n | n
N=c1c(S(=O)(=O)c2ccccc2)cc2c(=O)n3ccccc3nc2n1Cc1cccnc1 | x | x | n | 122 | x | -42
CCOc1c(C)cnc2c1c(=O)n(Cc1ccc(Cl)cc1)c(=O)n2C | x | x | 16.6 | n | x | n
COCC(=O)N1CCC(Oc2ccc(C(=O)N(C)CCCC3CCCC3)cc2)CC1 | x | x | 16 | n | x | n
Cc1ccc(N(C(=O)CNC(=O)c2ccco2)C(C(=O)NC2CCCCC2)c2cccnc2)c(C)c1 (stereo not drawn) | x | x | n | n | x | n
Oc1[nH]c2ccccc2c1N=Nc1ccccc1 | 101 | n | 16 | n | n | -42
O=C(CNC(=O)Cn1ccc2ccccc2c1=O)NCCCN1CCN(c2cccc(Cl)c2)CC1 | n | n | n | 21 | n | n
Cc1ccc(CNc2ccc3c(c2)ncn3C)cc1 | n | n | n | 15.8 | n | n
CCOc1ccc(NC2OC(CO)C(O)C(O)C2O)c([N+](=O)[O-])c1 (stereo not drawn) | n | n | n | n | n | n
O=c1cc(N2CCOCC2)[nH]c(=O)n1-c1ccc(Cl)cc1 | n | n | n | n | n | n
CCCCC(CC)COC(=O)CCCCC(=O)OCC(CC)CCCC (stereo not drawn) | x | x | 46 | x | x | x
Cc1cc(C=O)c(C)n1-c1cccc(C(=O)O)c1 | n | n | n | n | n | n
Cc1ccccc1OCC1CN(CN2CCOCC2)C(=O)O1 (stereo not drawn) | n | n | 24 | u | n | n
COCCn1c(=N)c(C(=O)NCCc2ccccc2)cc2c(=O)n3cccc(C)c3nc21 | x | x | n | 191.6 | x | n
CC(C)(C)c1cc(C(=O)CCN2CCOCC2)cc(C(C)(C)C)c1O | x | x | n | n | x | n
CN1CCN(Cn2cc(/C=C/C(=O)c3ccccc3)c3ccccc32)CC1 | n | n | n | 67 | n | n
CN(C)CCCN1c2ccccc2Sc2ccc(Cl)cc21 | n | n | 2.8! | n | n | n
CN1C(=O)C(C)(C)c2cc(S(=O)(=O)NCC3CCC(C(=O)NCc4ccc(F)cc4)CC3)ccc21 (stereo not drawn) | x | x | n | n | x | n
O=C(Nc1ccccc1Oc1ccsc1C(=O)O)c1ccccc1F | x | x | 97.9 | n | x | n
CCN(CC)CCCNC(=O)CCn1nc(-c2ccccc2)ccc1=O | x | x | n | n | x | n
COc1ccc(/C=C/C(=O)OCC(=O)NCC2CCCO2)cc1 (stereo not drawn) | n | n | n | n | n | n
COc1ccc(CNC(=O)CSc2ccsc2[N+](=O)[O-])cc1 | n | n | n | n | n | n
CSc1cccc(NC(=S)N(CCCN2CCCC2)Cc2cccn2Cc2ccc(Cl)cc2)c1 | n | n | 13 | n | n | n
SMILES | EBV gp42 inh | Runt-CBFb FRET | LANA-H2A inh | RanGTP-Imp inh | Runt-SMMHC FRET | MEX-5 binding
Cc1ccsc1C1C=C(c2cccc(Br)c2)Nc2ncnn21 (stereo not drawn) | 94.4 | n | n | n | n | n
NC(=O)C1CCN(C(c2ccccc2Cl)c2nnnn2Cc2ccc3c(c2)OCO3)CC1 (stereo not drawn) | n | n | 26 | n | n | n
Cc1nc2ccccc2nc1CN1CCC(CO)(CC2CCCCO2)CC1 (stereo not drawn) | n | n | n | n | n | n
C=CC[C@@H](CC(=O)NCCO)C(=O)N[C@@H](COC(=O)[C@@H](CC=C)Cc1ccc(F)cc1)Cc1c[nH]c2ccccc12 | x | x | n | x | x | x
Cc1cc(NC(=O)CSCC(=O)N2CCN(c3ccccc3)CC2)no1 | x | x | n | x | x | x
CSc1cc(C)c(OCC(=O)Nc2ccc(NC(C)=O)cc2)c(C)c1 | n | n | n | n | n | n
N=c1c(C(=O)NCCc2ccccc2)cc2c(=O)n3ccccc3nc2n1CC1CCCO1 (stereo not drawn) | x | x | n | 179.1 | x | n
O=C(OCCN1C(=O)c2ccccc2C1=O)c1cc(S(=O)(=O)N2CCOCC2)ccc1Cl | n | n | n | x | n | n
COc1ccc(/C=C/C(=O)N2CCN(C)CC2)cc1S(=O)(=O)N1CCCCC1 | n | n | n | 76.7 | n | n
CCOC(=O)c1ccc(NC(=O)CC2COc3ccccc3O2)cc1 (stereo not drawn) | n | n | n | u | n | n
Cc1cccc(Oc2ccccc2NC(=O)C2=COCCO2)c1 | x | x | + | x | x | x
Cc1csc(SCC(=O)O)n1 | n | 114 | n | n | n | n
CCOc1c(C)cnc2c1c(=O)n(Cc1cccc(Cl)c1)c(=O)n2C | x | x | n | n | x | n
CCCN1CCc2c(sc(NC(=O)CCS(=O)(=O)c3ccccc3)c2C(=O)OC)C1 | x | x | n | 155 | x | n
Cc1cc(Nc2c(C)n(C)n(-c3ccccc3)c2=O)n2c(nc3cc(F)c(F)cc32)c1C#N | n | n | n | 96.3 | n | n
Cc1cccc(Cn2c(N(C)CCO)nc3c2c(=O)[nH]c(=O)n3C)c1 | n | n | 14.1 | n | n | n
C/C(=N\NC(=O)c1cc(-c2cccc([N+](=O)[O-])c2)n[nH]1)c1ccc(F)cc1 | n | n | n | n | n | n
O=C(O)c1ccc(-c2ccc(/C=C3\NC(=O)N(Cc4ccc(Cl)cc4)C3=O)o2)cc1 | n | 97.8 | x | x | 84.0 | x
CC1=CC(=C(C#N)C#N)c2ccccc2N1C | n | n | 46 | n | n | n
Cc1cc(NCCCN(C)C)n2c(nc3ccccc32)c1C#N | x | x | n | u | x | n
CN(Cc1ccccc1)C(=O)Cn1cccc1C(=O)c1ccccc1 | n | n | n | 70 | n | x
O=C(Nc1ccc(Cl)c(Cl)c1)c1ccc(Cl)c(Cl)c1 | n | n | n | n | n | n
Cc1ccc(C(=O)O)cc1-c1ccc(/C=C2/NC(=O)N(c3ccccc3)C2=O)o1 | n | n | n | 19.8 | n | n
Cc1cc(C)n2nc(SCC(=O)N3CCN(c4ccc(F)cc4)CC3)nc2n1 | x | x | n | x | x | x
CCn1nc(NC(=O)COC)c2cc3cc(C)ccc3nc21 | x | x | n | u | x | n
SMILES | EBV gp42 inh | Runt-CBFb FRET | LANA-H2A inh | RanGTP-Imp inh | Runt-SMMHC FRET | MEX-5 binding
CC(C)(C)N1CC(c2nc3ccccc3n2CCOc2ccccc2)CC1=O (stereo not drawn) | 66.9 | n | n | n | n | n
CCOc1ccc(NC(=O)CCC(=O)O)cc1 | n | n | n | 24.3 | n | n
Cc1ccc(Cl)cc1-n1c(=O)cc(N2CCN(C(=O)c3ccco3)CC2)[nH]c1=O | n | n | n | 32.4 | n | n
Cc1ccc(S(=O)(=O)N(C(=O)c2ccco2)c2cc3sc(=O)oc3c3ccccc23)cc1 | n | n | n | n | n | n
CN(C)c1ccc(/C=C/c2nc3ccccc3c(=O)[nH]2)cc1 | x | x | n | n | x | -33
Cc1sc2nc3ccc(NCc4ccco4)nn3c(=O)c2c1C | n | n | n | n | 60 | x

From PubChem
